The source made the active and inactive calls. The calls are words filed in the database; no cut-off is given here.
Key:
Quadruplex DNA [1] = assay: Binding affinity to human VEGF G-quadruplex DNA assessed as stabilization of parallel stranded topology after 5 mins in presence of KCl by CD spectroscopic method; type: nucleic-acid assay
How it was run: (§1)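 CD spectra of 5 µM G4 DNA in 10 mM Tris-HCl pH 7.4, 100 mM KCl, 0.1 mM EDTA, with or without ligand. Mixtures were heated 95 °C for 5 min and slowly cooled to room temperature. Recorded 200–400 nm at 25 °C, 100 nm/min, 2 s response, 1 cm cell; average of three scans.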

Quadruplex DNA [2] = assay: Binding affinity to human c-Kit2 G-quadruplex DNA assessed as stabilization of parallel stranded topology after 5 mins in presence of KCl by CD spectroscopic method; type: nucleic-acid assay; how it was run: as §1
Quadruplex DNA [3] = assay: Binding affinity to human c-Kit2 G-quadruplex DNA assessed as change in melting temperature in presence of KCl by CD spectroscopic method; type: nucleic-acid assay
How it was run: (§2)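 CD melting of 5 µM G4 DNA in 10 mM Tris-HCl pH 7.4, 25 mM KCl, 0.1 mM EDTA. Ligand was present during folding (heating, slow cooling). Spectra 200–400 nm over 20–96 °C in 2 °C steps, buffer blank subtracted. Tm was taken from normalized ellipticity at the positive maximum (262 nm for promoter G4s). ΔTm = ligand-bound minus DNA alone; average of two independent experiments.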

Quadruplex DNA [4] = assay: Displacement of thiazole orange from human c-Kit1 G-quadruplex DNA after 5 mins in presence of KCl by fluorescence assay; type: nucleic-acid assay
How it was run: (§3)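 Thiazole orange displacement from a G4 DNA–TO complex (1 µM TO + 0.5 µM G4 DNA) in 10 mM Tris-HCl pH 7.4, 100 mM KCl, 0.1 mM EDTA. Ligand was added in increasing steps, with 5 min incubation each. Fluorescence read at ex 501/em 531 nm; % displacement = 100 − (Ft/F0 × 100). DC50 is the ligand concentration giving 50% displacement, read from plots; average of two independent experiments.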

Quadruplex DNA [5] = assay: Binding affinity to human c-Kit1 G-quadruplex DNA assessed as change in melting temperature in presence of KCl by CD spectroscopic method; type: nucleic-acid assay; how it was run: as §2
Quadruplex DNA [6] = assay: Binding affinity to human VEGF G-quadruplex DNA assessed as change in melting temperature in presence of KCl by CD spectroscopic method; type: nucleic-acid assay; how it was run: as §2
Quadruplex DNA [7] = assay: Binding affinity to human c-Kit2 G-quadruplex DNA at 0.6 uM after 5 mins in presence of KCl by fluorescence spectroscopic method; type: nucleic-acid assay
How it was run: (§4)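 Fluorescence titration at 25 °C with 0.6 µM ligand in 10 mM Tris-HCl pH 7.4, 100 mM KCl, 0.1 mM EDTA. Preformed G4 DNA was added stepwise, with 5 min incubation before each spectrum. Excitation 330 nm; emission 350–550 nm, slit 5 nm.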

Quadruplex DNA [8] = assay: Binding affinity to human VEGF G-quadruplex DNA at 0.6 uM after 5 mins in presence of KCl by fluorescence spectroscopic method; type: nucleic-acid assay; how it was run: as §4
Quadruplex DNA [9] = assay: Binding affinity to human c-Kit1 G-quadruplex DNA assessed as stabilization of parallel stranded topology after 5 mins in presence of KCl by CD spectroscopic method; type: nucleic-acid assay; how it was run: as §1
Quadruplex DNA [10] = assay: Displacement of thiazole orange from human c-Myc G-quadruplex DNA after 5 mins in presence of KCl by fluorescence assay; type: nucleic-acid assay; how it was run: as §3
Quadruplex DNA [11] = assay: Binding affinity to human Bcl2 G-quadruplex DNA at 0.6 uM after 5 mins in presence of KCl by fluorescence spectroscopic method; type: nucleic-acid assay; how it was run: as §4
Quadruplex DNA [12] = assay: Binding affinity to human c-Myc G-quadruplex DNA assessed as stabilization of parallel stranded topology after 5 mins in presence of KCl by CD spectroscopic method; type: nucleic-acid assay; how it was run: as §1
Quadruplex DNA [13] = assay: Binding affinity to human c-Kit1 G-quadruplex DNA at 0.6 uM after 5 mins in presence of KCl by fluorescence spectroscopic method; type: nucleic-acid assay; how it was run: as §4
Quadruplex DNA [14] = assay: Binding affinity to human telomeric G-quadruplex DNA assessed as change in melting temperature in presence of KCl by CD spectroscopic method; type: nucleic-acid assay; how it was run: as §2
Quadruplex DNA [15] = assay: Binding affinity to human Bcl2 G-quadruplex DNA assessed as change in melting temperature in presence of KCl by CD spectroscopic method; type: nucleic-acid assay; how it was run: as §2
Quadruplex DNA [16] = assay: Displacement of thiazole orange from human Bcl2 G-quadruplex DNA after 5 mins in presence of KCl by fluorescence assay; type: nucleic-acid assay; how it was run: as §3
Quadruplex DNA [17] = assay: Binding affinity to human c-Myc G-quadruplex DNA assessed as change in melting temperature in presence of KCl by CD spectroscopic method; type: nucleic-acid assay; how it was run: as §2
Quadruplex DNA [18] = assay: Induction of conformational changes in human telomeric G-quadruplex DNA assessed as inversion from potassium ion stabilized hybrid type mixed parallel/antiparallel G-quadruplex to stable telomere parallel-stranded G-quadruplex after 5 mins in presence of KCl by CD spectroscopic method; type: nucleic-acid assay; how it was run: as §1
Quadruplex DNA [19] = assay: Binding affinity to human c-Myc G-quadruplex DNA at 0.6 uM after 5 mins in presence of KCl by fluorescence spectroscopic method; type: nucleic-acid assay; how it was run: as §4
Quadruplex DNA [20] = assay: Displacement of thiazole orange from human telomeric G-quadruplex DNA after 5 mins in presence of KCl by fluorescence assay; type: nucleic-acid assay; how it was run: as §3
Calf thymus DNA = assay: Displacement of thiazole orange from calf thymus duplex DNA after 5 mins in presence of KCl by fluorescence assay; type: nucleic-acid assay, Bos taurus
Quadruplex DNA [21] = assay: Induction of conformational changes in human Bcl2 G-quadruplex DNA assessed as inversion from potassium ion stabilized hybrid type mixed parallel/antiparallel G-quadruplex to stable telomere parallel-stranded G-quadruplex after 5 mins in presence of KCl by CD spectroscopic method; type: nucleic-acid assay; how it was run: as §1
Quadruplex DNA [22] = assay: Displacement of thiazole orange from human c-Kit2 G-quadruplex DNA after 5 mins in presence of KCl by fluorescence assay; type: nucleic-acid assay; how it was run: as §3
Quadruplex DNA [23] = assay: Binding affinity to human telomeric G-quadruplex DNA at 0.6 uM after 5 mins in presence of KCl by fluorescence spectroscopic method; type: nucleic-acid assay; how it was run: as §4
Quadruplex DNA [24] = assay: Displacement of thiazole orange from human VEGF G-quadruplex DNA after 5 mins in presence of KCl by fluorescence assay; type: nucleic-acid assay; how it was run: as §3
Quadruplex DNA [25] = assay: Binding affinity to human 77-mer c-Myc G-quadruplex DNA assessed as inhibition of Taq DNA polymerase-mediated DNA synthesis by measuring generation of premature chain termination products using 32P-labeled primer after 30 mins by polymerase stop assay; type: nucleic-acid assay
How it was run: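 Template of 10 nM single-stranded 77-mer c-MYC with the G-quadruplex-forming sequence, annealed to 32P-labeled plus cold primer (15 nM) in Tris-HCl pH 7.4 with 5 mM KCl. Annealing was 95 °C for 5 min then slow cooling, with ligand added before annealing. Extension with Taq polymerase (5 mM MgCl2, 0.5 mM DTT, 0.2 mM dNTPs) ran 30 min at 48 or 40 °C. Products were resolved on 15% urea denaturing PAGE and read by phosphorimaging.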

Structure (SMILES) | Activity (Quadruplex DNA [1]) | Activity (Quadruplex DNA [2]) | ΔTm (Quadruplex DNA [3]) [°C] | DC50 (Quadruplex DNA [4]) [nM] | ΔTm (Quadruplex DNA [5]) [°C] | ΔTm (Quadruplex DNA [6]) [°C] | Activity (Quadruplex DNA [7]) | Activity (Quadruplex DNA [8]) | Activity (Quadruplex DNA [9]) | DC50 (Quadruplex DNA [10]) [nM] | Activity (Quadruplex DNA [11]) | Activity (Quadruplex DNA [12]) | ΔTm (Quadruplex DNA [14]) [°C] | ΔTm (Quadruplex DNA [15]) [°C] | DC50 (Quadruplex DNA [16]) [nM] | ΔTm (Quadruplex DNA [17]) [°C] | DC50 (Quadruplex DNA [20]) [nM] | DC50 (Calf thymus DNA) [nM] | DC50 (Quadruplex DNA [22]) [nM] | DC50 (Quadruplex DNA [24]) [nM] | further results
CN1CCN(CCCCn2c3ccc(-c4nc5cc(N6CCOCC6)ccc5[nH]4)cc3c3cc(-c4nc5cc(N6CCOCC6)ccc5[nH]4)ccc32)CC1 | Active | Active | 16.6 | 980 | 12.2 | 14.2 | Active | Active | Active | 850 | Active | Active | 16.9 | 5.54 | 1290 | 8.65 | 1300 | 5520 | 740 | 630 | Activity (Quadruplex DNA [13]): Active; Activity (Quadruplex DNA [18]): inactive; Activity (Quadruplex DNA [19]): Active; Activity (Quadruplex DNA [21]): inactive; Activity (Quadruplex DNA [23]): Active
C[n+]1ccc(-c2c3nc(c(-c4cc[n+](C)cc4)c4ccc([nH]4)c(-c4cc[n+](C)cc4)c4nc(c(-c5cc[n+](C)cc5)c5ccc2[nH]5)C=C4)C=C3)cc1 | – | – | – | 320 | – | – | – | – | – | 380 | – | – | – | – | 430 | – | 470 | 870 | 350 | 310 | –
C[n+]1ccc(-c2c3nc(c(-c4cc[n+](C)cc4)c4ccc([nH]4)c(-c4cc[n+](C)cc4)c4ccc([nH]4)c(-c4cc[n+](C)cc4)c4nc2C=C4)C=C3)cc1 | – | – | 15.5 | – | 15.1 | 12.3 | – | – | – | – | – | – | 15.6 | 14.3 | – | 11 | – | – | – | – | –

More lines, main results first:

Activity (Quadruplex DNA [1]) | Activity (Quadruplex DNA [2]) | ΔTm (Quadruplex DNA [3]) [°C] | DC50 (Quadruplex DNA [4]) [nM] | ΔTm (Quadruplex DNA [5]) [°C] | ΔTm (Quadruplex DNA [6]) [°C] | Activity (Quadruplex DNA [7]) | Activity (Quadruplex DNA [8]) | Activity (Quadruplex DNA [9]) | DC50 (Quadruplex DNA [10]) [nM] | Activity (Quadruplex DNA [11]) | Activity (Quadruplex DNA [12]) | ΔTm (Quadruplex DNA [14]) [°C] | ΔTm (Quadruplex DNA [15]) [°C] | DC50 (Quadruplex DNA [16]) [nM] | ΔTm (Quadruplex DNA [17]) [°C] | DC50 (Quadruplex DNA [20]) [nM] | DC50 (Calf thymus DNA) [nM] | DC50 (Quadruplex DNA [22]) [nM] | DC50 (Quadruplex DNA [24]) [nM] | Structure (SMILES) | further results
Active | Active | 22 | 880 | 25.9 | 14.2 | Active | Active | Active | 980 | Active | Active | 21.2 | 9.5 | 1440 | 8.86 | 1150 | 6490 | 660 | 750 | CN1CCN(CCCCn2c3ccc(-c4nc5cc(N6CCN(CCO)CC6)ccc5[nH]4)cc3c3cc(-c4nc5cc(N6CCN(CCO)CC6)ccc5[nH]4)ccc32)CC1 | Activity (Quadruplex DNA [13]): Active; Activity (Quadruplex DNA [18]): Active; Activity (Quadruplex DNA [19]): Active; Activity (Quadruplex DNA [21]): Active; Activity (Quadruplex DNA [23]): Active
Active | Active | 7.53 | > 3000 | 3.58 | 4.35 | Active | Active | Active | > 3000 | Active | Active | 7.14 | 3.26 | > 3000 | 4.95 | > 3000 | > 10000 | > 3000 | > 3000 | C[N+]1(CCCCN2CCOCC2)CCN(CCCCn2c3ccc(-c4nc5ccc(N6CCOCC6)cc5[nH]4)cc3c3cc(-c4nc5ccc(N6CCOCC6)cc5[nH]4)ccc32)CC1 | Activity (Quadruplex DNA [13]): Active; Activity (Quadruplex DNA [18]): inactive; Activity (Quadruplex DNA [19]): Active; Activity (Quadruplex DNA [21]): inactive; Activity (Quadruplex DNA [23]): Active
Active | Active | 17 | 1620 | 13.2 | 12.8 | Active | Active | Active | 1630 | Active | Active | 9.74 | 6.53 | 2860 | 8.63 | 2790 | 5280 | 1340 | 1420 | CCn1c2ccc(-c3nc4ccc(N5CCN(CCO)CC5)cc4[nH]3)cc2c2cc(-c3nc4ccc(N5CCN(CCO)CC5)cc4[nH]3)ccc21 | Activity (Quadruplex DNA [13]): Active; Activity (Quadruplex DNA [25]): Dose-dependent effect; Activity (Quadruplex DNA [18]): Active; Activity (Quadruplex DNA [19]): Active; Activity (Quadruplex DNA [21]): Active; Activity (Quadruplex DNA [23]): Active

From ChEMBL document CHEMBL4196021, “Targeting G-quadruplex DNA structures in the telomere and oncogene promoter regions by benzimidazole‒carbazole ligands” (Eur J Med Chem, 2018)
